Measurements pooled from the literature.
Compare with care: the assays were run in different laboratories.
Target: Serine/threonine-protein kinase Sgk1 (SGK1, Homo sapiens, UniProt O00141)
One construct used (O00141 1-431): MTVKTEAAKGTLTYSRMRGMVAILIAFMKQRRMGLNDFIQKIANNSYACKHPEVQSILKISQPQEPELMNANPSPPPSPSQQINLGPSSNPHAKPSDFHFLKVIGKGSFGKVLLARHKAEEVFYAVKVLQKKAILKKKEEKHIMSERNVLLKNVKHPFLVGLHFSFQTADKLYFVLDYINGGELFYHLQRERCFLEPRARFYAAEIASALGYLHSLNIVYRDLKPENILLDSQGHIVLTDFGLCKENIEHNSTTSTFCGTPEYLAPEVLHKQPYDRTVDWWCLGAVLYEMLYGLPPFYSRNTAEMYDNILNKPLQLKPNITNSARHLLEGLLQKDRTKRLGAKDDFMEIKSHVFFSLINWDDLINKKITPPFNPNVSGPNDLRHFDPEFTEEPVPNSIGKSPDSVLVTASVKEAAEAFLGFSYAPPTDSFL

`Cn1cncc1[C@@](O)(COc1ccc(C#N)cc1-c1ccc(OC(F)(F)F)cc1)c1ccc(C#N)cc1` has a remaining binding of 100% (cell-free assay, competition with immobilised ligand; 1 µM).
For `Cn1cc(-c2cc(F)cc(N3CCn4c(cc5c4CCCC5)C3=O)c2CO)cc(Nc2ccc(N3CCN(C4COC4)CC3)cn2)c1=O`, the inhibition was 13% (enzyme activity, inhibitor; 0.1 µM).
The remaining binding of `COc1ncccc1-c1cnn2ccc(N3CCN(C(=O)OC(C)C)CC3)nc12` is reported as 100% (binding, competition with immobilised ligand; 1 µM).
The remaining activity of `CC(C)(C)c1cc(C=C(C#N)C#N)cc(Br)c1O` is reported as 95.3% (enzyme activity, inhibitor; 0.5 µM).
`N#CC1(c2ccccn2)CCN(Cc2cc(C(=O)O)c(=O)n3ccccc23)CC1` gave a remaining binding of 87% (cell-free assay, competition with immobilised ligand; 1 µM).
`Nc1ncc(-c2nc(N3CCOCC3)nc(N3CCOCC3)n2)c(C(F)F)n1` has a remaining binding of 77% (binding, competition with immobilised ligand; 10 µM).
With `Cn1cc(-c2cccc(N3CCc4c(sc5c4CC(C)(C)C5)C3=O)c2CO)cc(Nc2ccncn2)c1=O` the inhibition was -11% (enzyme activity, inhibitor; 1 µM).
`C#Cc1n[nH]c2c(-c3cn(C(C)c4ccccn4)c(=O)[nH]c3=O)cc(F)cc12` (stereo not drawn) has an inhibition of 0% (enzyme activity, inhibitor; 1 µM).
With `O=c1[nH]c2ccccc2n1C1CCN(Cc2ccc(-c3[nH]c4cc5ncnc5cc4nc3-c3ccccc3)cc2)CC1` the remaining signal was 102% (cell-free assay; 0.5 µM).
